CAL PDZ FP-1 = CAL PDZ peptide-binding inhibitors, primary screen, biochemical, fluorescence polarization, Cer-tagged CAL PDZ, HTS; AID 504414, 2011; Golgi-associated PDZ and coiled-coil motif-containing protein (Homo sapiens), Q9HD26; 330,000 tested, 0.02% active; purified CAL PDZ, TMR-peptide fluorescence polarization, 1 h; inhibition, % at 20 µM;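 active means highest replicate inhibition of at least 40%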;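 further: plate controls were DMSO neutral control wells for no effect and unlabeled competitor peptide control wells for full effect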
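Material: tagged CAL PDZ protein CerCALP, purified; buffer or medium: sodium phosphate/NaCl buffer pH 7.4 with TCEP, IgG, Thesit; also added: fluorescent TMR peptide probe; schedule: 1 h incubation at room temperature before polarization reading; technique: fluorescence polarization from S- and P-plane intensities, G-factor corrected; control set: unlabelled peptide and DMSO controls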
DDE Tn6 FP inh = inhibitors of Tn6 peptide binding to fibrin DD(E), primary screen, biochemical, fluorescence polarization, human fibrin, Tn6 probe; Fibrin DD(E) TRITC-Tn6 fluorescence polarization displacement; inhibition, % at 8.3 µM; 370,000 tested, 0.21% active; AID 720509, 2013;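 active means inhibition above a per-campaign cutoff: mean of compounds within control limits plus 3 SD, cut at about 15% in these data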;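 further: 0% = median of all compound wells on the plate and 100% = blocking peptide control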
Target sequence (P02675 whole entry, looked up): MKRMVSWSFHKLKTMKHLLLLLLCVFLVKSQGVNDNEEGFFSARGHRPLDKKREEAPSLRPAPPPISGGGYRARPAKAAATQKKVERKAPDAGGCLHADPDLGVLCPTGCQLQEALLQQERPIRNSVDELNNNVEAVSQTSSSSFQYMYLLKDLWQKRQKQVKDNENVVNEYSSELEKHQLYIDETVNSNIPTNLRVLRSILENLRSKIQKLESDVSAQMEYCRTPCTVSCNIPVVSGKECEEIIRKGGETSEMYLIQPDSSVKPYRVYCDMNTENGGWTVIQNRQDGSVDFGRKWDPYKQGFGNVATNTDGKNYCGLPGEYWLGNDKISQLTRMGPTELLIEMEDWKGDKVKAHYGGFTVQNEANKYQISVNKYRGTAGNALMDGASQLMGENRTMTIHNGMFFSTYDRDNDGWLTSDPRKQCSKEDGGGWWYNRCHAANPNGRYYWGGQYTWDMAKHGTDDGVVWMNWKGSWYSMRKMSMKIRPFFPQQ
GRK2 inh = compounds blocking aptamer binding on GRK2 – biochemical, human GRK2, bead flow cytometry, HTS, primary screen. Beta-adrenergic receptor kinase 1 (Homo sapiens), P25098. FAM-aptamer displacement from GRK2. inhibition of aptamer binding, % at 10 µM. 330,000 tested, 0.59% active;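 active means inhibition of aptamer binding above 40%, roughly 3 SD of noise, on plates passing a quality check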;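 further: median bead fluorescence of bound FAM aptamer so fluorescent compounds give negative values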
ARNT-TACC3 inh = disruptors of ARNT/TACC3 protein interaction, primary screen, biochemical, AlphaScreen, single concentration; AID 623870, 2012; AlphaScreen His-ARNT PAS-B/GST-TACC3 binding, luminescence; TACC3 fragment carries E629A point mutation; 390,000 tested, 0.66% active; inhibition, % at 9.99 µM;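 active means mean inhibition of replicates at least 50% and at least half of replicates each reaching 50%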;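 further: 0% = complete ARNT plus TACC3 wells and 100% = ARNT alone without TACC3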
DDE Tn7 FP inh = inhibitors of Tn7 peptide binding to fibrin DD(E), primary screen, biochemical, fluorescence polarization, human fibrin, Tn7 probe; 370,000 tested, 0.13% active; AID 720508, 2013; FP displacement of FITC-Tn7 peptide from fibrin DD(E); 0% = median of compound wells per plate; inhibition, % at 8.3 µM;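 active means inhibition above the mean of compounds falling within the control limits plus 3 SD of them, cut at about 14% in these data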;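 further: 0% = plate median of compound wells and 100% = 10 µM Aha-Tn7 peptide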
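Assay system: Human fibrin DD(E) protein | Medium: Tris buffer with calcium and detergent, pH 7.8 | Reagent: 0.1 µM fluorescent Tn7 | Compound dosing: Single point at 8.3 µM | Times: 10 min preincubation, 3 h with tracer, room temperature | Detection: Fluorescence polarization of the labelled Tn7 tracer | Controls: Aha-Tn7 high control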
CAL PDZ FP-2 = untagged CAL PDZ binding inhibitors, primary screen, biochemical, fluorescence polarization, HTS; Golgi-associated PDZ and coiled-coil motif-containing protein (Homo sapiens), Q9HD26; purified CAL PDZ, TMR-peptide fluorescence polarization, 1 h; inhibition, % at 24.9 µM; 300,000 tested, 0.92% active; AID 602252, 2012;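 active means mean inhibition of at least 30% with at least half of replicates also reaching 30%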;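 further: 0% = DMSO neutral control and 100% = excess unlabeled competitor peptide PRC23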
GRK2 CP1 = GRK2 aptamer-displacing inhibitors, retest, confirmation, biochemical, cherry pick 1, bead flow cytometry; shares compounds with GRK2 inh; bead-bound GRK2, FAM-aptamer displacement; aptamer displacement, % at 10 µM; 2,000 tested, 4% active; AID 504451, 2011;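 active means aptamer displacement above 40%, near three times the noise of non-fluorescent compounds, on plates passing quality checks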;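 further: negative values mostly reflect intrinsic compound fluorescence rather than true enhancement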
Aptamer quench SP = quenches fluorescent RNA aptamer, GRK2 hit artifact. fluorescence response (% of DMSO), % at 10 µM. shares compounds with GRK2 inh. 2,000 tested, under 10 active. Carboxyfluorescein RNA aptamer on beads, flow cytometry quenching; active compounds read low;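 active means compounds that quench the bead-bound fluorescent RNA probe, cutting fluorescence to under half of the solvent control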;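 further: counterscreen run without GRK2 so only probe quenching by compound is measured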
GRK2 CP2 = GRK2 aptamer-displacing inhibitors, hit retest, confirmation, biochemical, cherry pick 2, bead flow cytometry | AID 504782, 2011 | bead-bound GRK2, FAM-aptamer displacement | 360 tested, under 10 active | shares compounds with GRK2 inh | inhibition of aptamer binding, % at 10 µM;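 active means inhibition of aptamer binding above 40%, about triple the noise seen with nonglowing compounds, on plates passing quality control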;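 further: negative values mostly come from compounds that fluoresce themselves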
FAM quench CP2 = counter-screen for GRK2 binding hits: quenchers of fluorescent RNA aptamer. shares compounds with GRK2 inh. carboxyfluorescein RNA aptamer beads, flow cytometry quenching; active compounds read low. fluorescence response vs DMSO, % at 10 µM. 360 tested, under 10 active. AID 588494;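 active means response vs DMSO under 50%, meaning signal dropped by over half, treated as fluorescence quencher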;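 further: labelled aptamer on streptavidin beads without GRK2 as a quench counter-screen; 100% = bead fluorescence of DMSO wells and lower means quenching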
* = called active by the depositor. The list is not random: actives were taken first. Their share in the collection is about 1.8%.

How did Cc1cc(C)n2nc(SCC(=O)c3c(N)n(CC(C)C)c(=O)n(C)c3=O)nc2n1 do in these assays?
CAL PDZ FP-1: 0; DDE Tn6 FP inh: 0; GRK2 inh: 72*; ARNT-TACC3 inh: 2; DDE Tn7 FP inh: -7; CAL PDZ FP-2: 1; GRK2 CP1: -3; Aptamer quench SP: 101

What do the screens show for `COC(=O)C1CC(c2c(OC)cc(OC)cc2OC)=NO1` (stereo not drawn)?
CAL PDZ FP-1: -2; DDE Tn6 FP inh: -7; GRK2 inh: 0; ARNT-TACC3 inh: -8; DDE Tn7 FP inh: -1; CAL PDZ FP-2: -1; GRK2 CP2: 17; FAM quench CP2: 99

What do the screens show for `CCCCNC(=O)C1(C)CCN1C(=O)c1ccc2sccc2c1` (stereo not drawn)?
DDE Tn6 FP inh: 0; DDE Tn7 FP inh: -1

What do the screens show for `CC1(C)NC(=O)N(CCCCOc2ccc(Cl)cc2)C1=O`?
CAL PDZ FP-1: 0; DDE Tn6 FP inh: 0; GRK2 inh: 70*; ARNT-TACC3 inh: -7; DDE Tn7 FP inh: -4; CAL PDZ FP-2: -4; GRK2 CP1: -3; Aptamer quench SP: 97

Results for CC(=O)Nc1ccc2c(c1)nc(CCNC(=O)c1ccccc1)n2C ?
CAL PDZ FP-1: -2; DDE Tn6 FP inh: 0; GRK2 inh: 57*; ARNT-TACC3 inh: -5; DDE Tn7 FP inh: -1; CAL PDZ FP-2: -4; GRK2 CP1: -1; Aptamer quench SP: 99

How did CO[C@@H]1CN(C)C(=O)c2ccc(NC(=O)c3ccc(F)cc3)cc2OC[C@H](C)N(C(C)=O)C[C@@H]1C do in these assays?
ARNT-TACC3 inh: -7

How did Cc1noc(C)c1NC(=O)Nc1ccc2c(c1)C(=O)N([C@H](C)CO)C[C@H](C)[C@H](CN(C)C(=O)Nc1c(C)noc1C)O2 do in these assays?
ARNT-TACC3 inh: 1

Results for Cn1c(=O)n(CCc2ccccc2)c(=O)c2c1ncn2Cc1ccccc1 ?
CAL PDZ FP-1: -4; DDE Tn6 FP inh: 6; GRK2 inh: 74*; ARNT-TACC3 inh: 5; DDE Tn7 FP inh: -3; GRK2 CP1: -2; Aptamer quench SP: 100

How did COc1ccc(Cc2nnc(SC)[nH]c2=O)cc1OC do in these assays?
CAL PDZ FP-1: -5; DDE Tn6 FP inh: 7; GRK2 inh: 51*; ARNT-TACC3 inh: -4; DDE Tn7 FP inh: -13; CAL PDZ FP-2: -1; GRK2 CP1: -1; Aptamer quench SP: 98

Results for O=S(=O)(c1ccc(F)cc1)c1nc(-c2ccco2)oc1Nc1ccccc1 ?
CAL PDZ FP-1: -3; DDE Tn6 FP inh: -4; GRK2 inh: 1; ARNT-TACC3 inh: 2; DDE Tn7 FP inh: -6; CAL PDZ FP-2: 0

How did CC(=O)Nc1ccc(NC(=O)COC(=O)c2ccc(S(=O)(=O)NCc3ccco3)cc2)cc1 do in these assays?
CAL PDZ FP-1: 1; DDE Tn6 FP inh: 6; GRK2 inh: 0; ARNT-TACC3 inh: -2; DDE Tn7 FP inh: -4; CAL PDZ FP-2: 2

What do the screens show for `COc1ccc(C(=O)N/C(=C/c2cccs2)C(=O)NCCCn2ccnc2)cc1OC`?
CAL PDZ FP-1: -1; DDE Tn6 FP inh: 2; GRK2 inh: 0; ARNT-TACC3 inh: 6; DDE Tn7 FP inh: -2; CAL PDZ FP-2: 3

How did C[C@@H]1CCCCO[C@H](CN(C)C)[C@H](C)CN([C@@H](C)CO)C(=O)c2cc(N(C)C)ccc2O1 do in these assays?
ARNT-TACC3 inh: -13

What do the screens show for `COc1ccc(NC(=O)N(C)C[C@H]2OCCCC[C@@H](C)Oc3ccc(NC(=O)NC(C)C)cc3C(=O)N([C@H](C)CO)C[C@@H]2C)cc1`?
ARNT-TACC3 inh: -4

Results for Cc1ccccc1NC(=O)N1CCN(C/C=C/c2ccccc2)CC1 ?
CAL PDZ FP-1: -1; DDE Tn6 FP inh: -7; GRK2 inh: 66*; ARNT-TACC3 inh: -4; DDE Tn7 FP inh: -1; CAL PDZ FP-2: -2; GRK2 CP1: 3; Aptamer quench SP: 99

Results for Cc1ccc(-c2cc(C(=O)NN=Cc3c4ccccc4cc4ccccc34)[nH]n2)cc1C ?
DDE Tn6 FP inh: -5; DDE Tn7 FP inh: 3

What do the screens show for `O=C(CCS(=O)(=O)c1ccccc1)Nc1ccccn1`?
CAL PDZ FP-1: -4; DDE Tn6 FP inh: -5; GRK2 inh: 76*; ARNT-TACC3 inh: -9; DDE Tn7 FP inh: -9; CAL PDZ FP-2: -5; GRK2 CP1: 2; Aptamer quench SP: 101

What do the screens show for `CNC[C@H]1Oc2cc(-c3ccccc3F)ccc2S(=O)(=O)N([C@@H](C)CO)C[C@@H]1C`?
ARNT-TACC3 inh: -4

How did COc1ccc(CN2CC(=O)N(c3ccccc3OC)C2=S)cc1OC do in these assays?
CAL PDZ FP-1: -1; DDE Tn6 FP inh: -11; GRK2 inh: 0; DDE Tn7 FP inh: -8; CAL PDZ FP-2: -4

How did COc1cccc(OC)c1C(=O)OCC(=O)NCC(C)C do in these assays?
CAL PDZ FP-1: 0; DDE Tn6 FP inh: 0; GRK2 inh: 96*; ARNT-TACC3 inh: -5; DDE Tn7 FP inh: -5; GRK2 CP1: -3; Aptamer quench SP: 95

What do the screens show for `CCN(CCNC(=O)C1CCN(c2nnc(-n3cccc3)s2)CC1)c1ccccc1`?
CAL PDZ FP-1: -2; DDE Tn6 FP inh: 3; GRK2 inh: 2; ARNT-TACC3 inh: 12; DDE Tn7 FP inh: 2; GRK2 CP1: 1; Aptamer quench SP: 97

Screening data: PubChem, several laboratories
